# In paper PMC3902791 (Molecular imaging and biology : MIB : the official …, 2012):
# Entries after “also recorded” stand apart in the source; their conditions may differ.
# Tests used:
# [1] = Stability of radiochemical purity of the product; type: physicochemical; conditions: after completion of the synthesis
# Summary of the method: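 Final product was in 0.9% saline adjusted to pH 6–8 and sterile-filtered. Radiochemical purity was followed after end of synthesis by HPLC: Supelcogel C-610H column (30 cm × 7.8 mm), 20 mM aqueous phosphoric acid, 0.5 mL/min, UV and radioactivity detection.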
# [2] = Radio-HPLC analysis of radiolabeled metabolites in blood plasma and urine; type: in vivo, rhesus macaques
# Summary of the method: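 Plasma was ultrafiltered, then run on radio-HPLC (Supelcogel C-610H column, 20 mM phosphoric acid, 0.5 mL/min, UV plus radioactivity detection). Peaks were identified with cold fluorocitrate and fluoride standards, and fractions were taken from peak areas. Urine was collected by Foley catheter, which was clamped until after the second whole-body scan. It was collected at 120–150 min, gamma-counted and analysed by the same HPLC.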
# [3] = test system: rhesus macaques; assay: Hematology and blood chemistry before and after PET imaging; type: in vivo
structure (smiles),measurement,setting,value
"O=C(O)C[18F] [^18F-FACE, ^18F-fluoroacetate]",time the product maintained its radiochemical purity,[1],more than 8 h
same,^18F-fluorocitrate anabolite,[2]; 3-h study,not detectable
same,fraction of total radioactivity in urine as ^18F-FACE,[2]; urine collected at 120–150 min,72.4%
same,fraction of total radioactivity in urine as ^18F-fluoride,[2]; urine collected at 120–150 min,27.6%
same,ALP,[3]; After 1–3 months,134.0±58.2 IU/L
same,ALT,[3]; After 1–3 months,30.5±8.5 IU/L
same,AST,[3]; After 1–3 months,28.7±3.4 IU/L
same,Albumin,[3]; After 1–3 months,3.4 ± 0.8 g/dL
same,BUN,[3]; After 1–3 months,17.9 ± 4.9 mg/dL
same,Hb,[3]; After 1–3 months,13.4 ± 0.4 g/dL
same,Hct,[3]; After 1–3 months,42.4±2.0 %
same,Plt,[3]; After 1–3 months,303.0±118.8 ×10^6/mL
same,RBC,[3]; After 1–3 months,5.7±0.1 ×10^6/mL
same,Total bilirubin,[3]; After 1–3 months,0.2 ± 0.1 mg/dL
same,Total protein,[3]; After 1–3 months,6.1 ± 0.9 g/dL
same,WBC,[3]; After 1–3 months,4.8±0.5 ×10^3/mL
same,ALP,[3]; After imaging,169.4±61.3 IU/L
same,ALT,[3]; After imaging,34.2±12.2 IU/L
same,AST,[3]; After imaging,29.0±5.6 IU/L
same,Albumin,[3]; After imaging,3.9 ± 0.8 g/dL
same,BUN,[3]; After imaging,17.9 ± 4.6 mg/dL
same,Hb,[3]; After imaging,13.1 ± 1.2 g/dL
same,Hct,[3]; After imaging,41.4±2.5 %
same,Plt,[3]; After imaging,328.1±54.2 ×10^6/mL
same,RBC,[3]; After imaging,5.7±0.6 ×10^6/mL
same,Total bilirubin,[3]; After imaging,0.3 ± 0.1 mg/dL
same,Total protein,[3]; After imaging,7.0 ± 0.5 g/dL
same,WBC,[3]; After imaging,6.8± 1.1 ×10^3/mL
same,"changes in CBC, blood chemistry, liver enzymes, renal function",[3]; before vs after 3 h and 1–3 months,"no statistically significant changes; also recorded: no significant changes in CBC, liver enzymes, or renal function"
